Measured values: ChEMBL document CHEMBL4411287, “Discovery and optimization of a series of 3-substituted indazole derivatives as multi-target kinase inhibitors for the treatment of lung squamous cell carcinoma” (Eur J Med Chem, 2019)
Calls of active or inactive are those of the source. The rule behind the calls is not given here.

Columns and labels:
[1] = biological target: T1, Ephrin type-B receptor 2 (Homo sapiens) (UniProt P29323); assay: Inhibition of EPH-B2 (unknown origin) at 1000 nM relative to control
T1 sequence (whole entry): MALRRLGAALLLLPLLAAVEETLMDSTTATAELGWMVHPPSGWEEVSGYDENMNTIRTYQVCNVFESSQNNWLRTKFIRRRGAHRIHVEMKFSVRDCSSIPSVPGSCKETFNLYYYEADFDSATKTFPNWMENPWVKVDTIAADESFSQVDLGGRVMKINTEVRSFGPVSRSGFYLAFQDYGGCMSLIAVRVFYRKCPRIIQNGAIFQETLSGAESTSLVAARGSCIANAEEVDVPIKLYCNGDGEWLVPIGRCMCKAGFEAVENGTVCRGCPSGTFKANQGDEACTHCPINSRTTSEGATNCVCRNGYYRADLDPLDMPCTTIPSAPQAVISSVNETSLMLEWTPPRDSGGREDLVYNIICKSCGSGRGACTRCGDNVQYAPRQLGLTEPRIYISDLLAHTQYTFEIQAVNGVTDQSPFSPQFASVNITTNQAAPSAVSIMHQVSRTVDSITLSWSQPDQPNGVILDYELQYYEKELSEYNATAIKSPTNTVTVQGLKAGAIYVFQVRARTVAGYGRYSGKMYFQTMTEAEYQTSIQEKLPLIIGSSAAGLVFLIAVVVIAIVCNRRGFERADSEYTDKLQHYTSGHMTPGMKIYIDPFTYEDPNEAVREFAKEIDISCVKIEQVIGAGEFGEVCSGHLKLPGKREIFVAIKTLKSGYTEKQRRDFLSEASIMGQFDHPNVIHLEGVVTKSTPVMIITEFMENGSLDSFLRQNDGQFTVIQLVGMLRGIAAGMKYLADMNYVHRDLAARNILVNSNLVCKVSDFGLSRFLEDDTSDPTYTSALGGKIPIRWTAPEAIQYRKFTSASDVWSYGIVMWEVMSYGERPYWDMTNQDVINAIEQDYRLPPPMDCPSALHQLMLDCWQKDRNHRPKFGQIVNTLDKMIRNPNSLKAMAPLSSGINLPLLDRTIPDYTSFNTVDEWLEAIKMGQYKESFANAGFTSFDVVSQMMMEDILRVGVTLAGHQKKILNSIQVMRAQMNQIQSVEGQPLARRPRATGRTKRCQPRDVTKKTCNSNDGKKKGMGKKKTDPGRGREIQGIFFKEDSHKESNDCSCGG
Procedure, shortened: (§1)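 Purified recombinant kinase domains run in ELISA on precoated poly(Glu,Tyr) 4:1 (20 µg/mL) with 10 µM ATP in 50 mM HEPES pH 7.4, 50 mM MgCl2, 0.5 mM MnCl2, 0.2 mM Na3VO4, 1 mM DTT; 1% DMSO control; 60 min at 37 °C. Phosphotyrosine read by PY99 antibody, HRP anti-mouse IgG, OPD/H2O2 at 490 nm; inhibition = [1−A490/A490control]×100%; two separate experiments.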

[2] = biological target: Tyrosine-protein kinase JAK1 (Homo sapiens) (UniProt P23458); assay: Inhibition of JAK1 (unknown origin) at 1000 nM relative to control; procedure, shortened: as §1
Tyrosine-protein kinase JAK1 (Homo sapiens), sequence (P23458 whole entry): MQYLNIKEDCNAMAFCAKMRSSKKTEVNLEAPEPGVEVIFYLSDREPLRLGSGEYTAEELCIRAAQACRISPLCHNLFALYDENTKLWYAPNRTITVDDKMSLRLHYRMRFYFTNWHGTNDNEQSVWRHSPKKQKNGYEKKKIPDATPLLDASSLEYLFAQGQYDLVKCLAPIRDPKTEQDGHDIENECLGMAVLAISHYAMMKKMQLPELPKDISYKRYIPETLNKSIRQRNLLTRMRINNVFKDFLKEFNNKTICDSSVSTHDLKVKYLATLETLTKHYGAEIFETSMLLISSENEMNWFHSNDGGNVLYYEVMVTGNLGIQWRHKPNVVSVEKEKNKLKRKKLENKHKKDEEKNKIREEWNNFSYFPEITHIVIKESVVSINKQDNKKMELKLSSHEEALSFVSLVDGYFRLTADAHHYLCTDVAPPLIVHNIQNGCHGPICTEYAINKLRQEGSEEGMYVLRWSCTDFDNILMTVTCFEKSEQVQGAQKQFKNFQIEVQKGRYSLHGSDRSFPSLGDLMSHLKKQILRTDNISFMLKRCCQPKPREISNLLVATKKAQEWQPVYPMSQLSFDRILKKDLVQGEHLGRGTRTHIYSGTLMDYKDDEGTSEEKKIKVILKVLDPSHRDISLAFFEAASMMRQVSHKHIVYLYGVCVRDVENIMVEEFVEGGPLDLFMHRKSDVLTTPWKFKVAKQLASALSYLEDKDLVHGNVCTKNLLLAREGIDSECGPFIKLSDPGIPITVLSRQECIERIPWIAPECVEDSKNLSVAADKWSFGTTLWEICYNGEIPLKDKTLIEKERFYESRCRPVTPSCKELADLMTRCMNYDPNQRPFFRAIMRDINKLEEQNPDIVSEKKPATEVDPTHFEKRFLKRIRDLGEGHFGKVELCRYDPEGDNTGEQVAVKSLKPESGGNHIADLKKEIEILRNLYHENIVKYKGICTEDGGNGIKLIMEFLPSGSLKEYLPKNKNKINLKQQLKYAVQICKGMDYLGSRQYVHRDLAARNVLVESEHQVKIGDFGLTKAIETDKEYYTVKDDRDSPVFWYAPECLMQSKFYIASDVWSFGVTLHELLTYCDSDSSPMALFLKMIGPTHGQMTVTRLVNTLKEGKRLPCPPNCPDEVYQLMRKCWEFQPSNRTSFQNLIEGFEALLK

[3] = biological target: Cyclin-dependent kinase 6 (Homo sapiens) (UniProt Q00534); assay: Inhibition of CDK6 (unknown origin) at 100 nM relative to control
[4] = biological target: Platelet-derived growth factor receptor beta (Homo sapiens) (UniProt P09619); assay: Inhibition of PDGFR-beta (unknown origin) at 10 nM relative to control; procedure, shortened: as §1
[5] = biological target: Receptor tyrosine-protein kinase erbB-2 (Homo sapiens) (UniProt P04626); assay: Inhibition of ErbB2 (unknown origin) at 100 nM relative to control; procedure, shortened: as §1
[6] = biological target: Receptor-type tyrosine-protein kinase FLT3 (Homo sapiens) (UniProt P36888); assay: Inhibition of FLT-3 (unknown origin) at 1000 nM relative to control; procedure, shortened: as §1
Receptor-type tyrosine-protein kinase FLT3 (Homo sapiens), sequence (P36888 whole entry): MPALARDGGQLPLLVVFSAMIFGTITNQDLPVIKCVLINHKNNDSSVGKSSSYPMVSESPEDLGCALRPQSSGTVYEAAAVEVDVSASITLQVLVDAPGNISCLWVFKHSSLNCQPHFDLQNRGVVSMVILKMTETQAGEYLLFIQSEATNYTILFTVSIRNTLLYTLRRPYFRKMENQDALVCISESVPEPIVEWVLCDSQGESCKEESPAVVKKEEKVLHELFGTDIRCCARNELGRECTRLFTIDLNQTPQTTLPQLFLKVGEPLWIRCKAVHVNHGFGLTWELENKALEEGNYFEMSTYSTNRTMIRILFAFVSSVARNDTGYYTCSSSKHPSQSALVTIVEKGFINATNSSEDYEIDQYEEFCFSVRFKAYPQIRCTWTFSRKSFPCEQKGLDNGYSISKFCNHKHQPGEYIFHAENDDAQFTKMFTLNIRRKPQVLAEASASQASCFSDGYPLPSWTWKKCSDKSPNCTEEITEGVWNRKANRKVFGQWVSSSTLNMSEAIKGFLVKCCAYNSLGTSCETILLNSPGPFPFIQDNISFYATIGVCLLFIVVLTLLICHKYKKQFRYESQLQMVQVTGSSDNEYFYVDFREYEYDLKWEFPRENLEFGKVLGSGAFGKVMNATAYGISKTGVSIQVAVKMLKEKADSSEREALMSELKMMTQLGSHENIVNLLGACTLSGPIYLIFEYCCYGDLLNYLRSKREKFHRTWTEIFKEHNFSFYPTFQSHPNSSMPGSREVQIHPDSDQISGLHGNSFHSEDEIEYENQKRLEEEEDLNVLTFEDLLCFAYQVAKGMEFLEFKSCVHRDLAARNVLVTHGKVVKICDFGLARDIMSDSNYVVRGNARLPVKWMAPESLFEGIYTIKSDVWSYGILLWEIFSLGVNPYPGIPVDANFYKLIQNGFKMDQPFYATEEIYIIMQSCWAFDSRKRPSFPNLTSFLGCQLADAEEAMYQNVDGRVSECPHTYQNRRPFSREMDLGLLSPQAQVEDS

[7] = biological target: Cyclin-dependent kinase 4 (Homo sapiens) (UniProt P11802); assay: Inhibition of CDK4 (unknown origin) at 1000 nM relative to control
Cyclin-dependent kinase 4 (Homo sapiens), sequence (P11802 whole entry): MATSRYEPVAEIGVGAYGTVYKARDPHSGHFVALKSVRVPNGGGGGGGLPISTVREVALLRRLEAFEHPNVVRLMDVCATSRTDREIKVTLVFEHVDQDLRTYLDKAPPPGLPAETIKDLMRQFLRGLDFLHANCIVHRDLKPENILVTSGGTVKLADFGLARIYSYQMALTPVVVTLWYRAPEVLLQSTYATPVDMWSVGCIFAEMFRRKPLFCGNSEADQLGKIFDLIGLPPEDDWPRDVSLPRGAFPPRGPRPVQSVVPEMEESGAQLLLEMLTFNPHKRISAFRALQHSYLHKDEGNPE

[8] = biological target: Tyrosine-protein kinase JAK2 (Homo sapiens) (UniProt O60674); assay: Inhibition of JAK2 (unknown origin) at 1000 nM relative to control; procedure, shortened: as §1
SNU-16 = assay: Antiproliferative activity against FGFR2 amplified human SNU16 cells after 72 hrs by CCK8 assay; format: functional, cell-based; details: SNU-16, 72 h
Procedure, shortened: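 Cells seeded at low density in growth medium and compounds added the next day. Incubated 72 h, then proliferation read by sulforhodamine B, MTT or CCK-8. IC50 obtained by four-parameter concentration-response curve fitting.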

[9] = biological target: Proto-oncogene tyrosine-protein kinase Src (Homo sapiens) (UniProt P12931); assay: Inhibition of c-Src (unknown origin) at 100 nM relative to control
Procedure, shortened: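 ELISA with purified recombinant kinase on plates precoated with poly(Glu,Tyr) 4:1 at 20 µg/mL. ATP 10 µM in HEPES pH 7.4 buffer with MgCl2, MnCl2, Na3VO4 and DTT. Run 60 min at 37 °C. Detected with anti-phosphotyrosine PY99, HRP secondary antibody and o-phenylenediamine, read at 490 nm. Inhibition % = [1 − A490/A490 control]×100. 1% DMSO as negative control.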

[10] = biological target: Insulin-like growth factor 1 receptor (Homo sapiens) (UniProt P08069); assay: Inhibition of IGF1R (unknown origin) at 10 nM relative to control; procedure, shortened: as §1
Insulin-like growth factor 1 receptor (Homo sapiens), sequence (P08069 31-736 limits assumed): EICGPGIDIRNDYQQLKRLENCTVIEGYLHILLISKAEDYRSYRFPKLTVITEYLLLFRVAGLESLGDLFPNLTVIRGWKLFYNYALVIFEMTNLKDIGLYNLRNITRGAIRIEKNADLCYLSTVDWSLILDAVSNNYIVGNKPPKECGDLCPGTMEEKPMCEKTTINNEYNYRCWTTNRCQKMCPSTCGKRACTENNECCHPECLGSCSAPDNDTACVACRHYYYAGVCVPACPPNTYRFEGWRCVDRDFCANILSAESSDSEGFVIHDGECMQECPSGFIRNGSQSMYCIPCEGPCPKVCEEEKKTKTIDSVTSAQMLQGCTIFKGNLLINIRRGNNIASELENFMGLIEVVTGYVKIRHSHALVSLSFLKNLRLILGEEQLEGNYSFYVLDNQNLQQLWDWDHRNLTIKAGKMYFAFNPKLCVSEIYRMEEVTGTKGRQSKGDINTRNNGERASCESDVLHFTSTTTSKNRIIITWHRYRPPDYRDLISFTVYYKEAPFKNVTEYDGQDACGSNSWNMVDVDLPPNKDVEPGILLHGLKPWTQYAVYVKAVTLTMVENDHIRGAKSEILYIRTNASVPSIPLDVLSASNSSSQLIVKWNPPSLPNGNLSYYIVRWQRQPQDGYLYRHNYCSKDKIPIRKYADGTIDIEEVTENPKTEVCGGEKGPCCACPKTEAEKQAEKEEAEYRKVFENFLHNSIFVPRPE
Insulin-like growth factor 1 receptor (Homo sapiens), sequence (P08069 741-1367 limits assumed): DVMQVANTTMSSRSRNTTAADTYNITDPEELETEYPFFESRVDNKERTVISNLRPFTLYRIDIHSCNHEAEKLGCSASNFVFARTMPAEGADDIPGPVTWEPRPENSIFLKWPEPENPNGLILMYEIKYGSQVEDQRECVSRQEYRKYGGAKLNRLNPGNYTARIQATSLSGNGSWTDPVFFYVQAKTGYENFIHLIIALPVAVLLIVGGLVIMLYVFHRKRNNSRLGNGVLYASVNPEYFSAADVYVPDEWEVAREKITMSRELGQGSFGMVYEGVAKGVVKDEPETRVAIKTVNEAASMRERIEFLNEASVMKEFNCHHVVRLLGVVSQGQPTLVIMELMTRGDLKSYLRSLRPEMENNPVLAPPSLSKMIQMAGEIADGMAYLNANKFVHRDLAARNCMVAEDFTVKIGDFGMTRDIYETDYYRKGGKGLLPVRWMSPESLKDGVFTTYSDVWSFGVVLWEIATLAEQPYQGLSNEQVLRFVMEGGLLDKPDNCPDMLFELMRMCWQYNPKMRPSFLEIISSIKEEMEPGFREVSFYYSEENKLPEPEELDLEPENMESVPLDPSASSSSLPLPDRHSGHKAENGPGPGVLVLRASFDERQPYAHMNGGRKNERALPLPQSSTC

[11] = AUC (0 to infinity) in ICR(CD-1) mouse at 10 mg/kg, po administered via gavage by triple quadrupole mass spectrometric analysis; format: ADME, organism-based; parameters: dose 10 mg/kg, route oral, time infinity; details: in vivo
Procedure, shortened: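 Oral gavage at 1 mg/mL in 1% Tween80/water to male ICR mice (18-22 g, n=3). Plasma sampled at 0.25, 0.5, 1, 2, 4, 8 and 24 h, protein precipitated with methanol:acetonitrile (1:1) containing internal standard, and quantified by UPLC-triple quadrupole MS. AUC and MRT were taken from per-animal time-concentration curves. Cmax is the maximum plasma level and Tmax the time to reach it.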

[12] = biological target: Fibroblast growth factor receptor 2 (Homo sapiens) (UniProt P21802); assay: Inhibition of FGFR2 in human SNU-16 cells assessed as decrease in ERK phosphorylation at 25 to 200 nM after 2 hrs by Western blot analysis; format: cell-based
Fibroblast growth factor receptor 2 (Homo sapiens), sequence (P21802 22-821 limits assumed): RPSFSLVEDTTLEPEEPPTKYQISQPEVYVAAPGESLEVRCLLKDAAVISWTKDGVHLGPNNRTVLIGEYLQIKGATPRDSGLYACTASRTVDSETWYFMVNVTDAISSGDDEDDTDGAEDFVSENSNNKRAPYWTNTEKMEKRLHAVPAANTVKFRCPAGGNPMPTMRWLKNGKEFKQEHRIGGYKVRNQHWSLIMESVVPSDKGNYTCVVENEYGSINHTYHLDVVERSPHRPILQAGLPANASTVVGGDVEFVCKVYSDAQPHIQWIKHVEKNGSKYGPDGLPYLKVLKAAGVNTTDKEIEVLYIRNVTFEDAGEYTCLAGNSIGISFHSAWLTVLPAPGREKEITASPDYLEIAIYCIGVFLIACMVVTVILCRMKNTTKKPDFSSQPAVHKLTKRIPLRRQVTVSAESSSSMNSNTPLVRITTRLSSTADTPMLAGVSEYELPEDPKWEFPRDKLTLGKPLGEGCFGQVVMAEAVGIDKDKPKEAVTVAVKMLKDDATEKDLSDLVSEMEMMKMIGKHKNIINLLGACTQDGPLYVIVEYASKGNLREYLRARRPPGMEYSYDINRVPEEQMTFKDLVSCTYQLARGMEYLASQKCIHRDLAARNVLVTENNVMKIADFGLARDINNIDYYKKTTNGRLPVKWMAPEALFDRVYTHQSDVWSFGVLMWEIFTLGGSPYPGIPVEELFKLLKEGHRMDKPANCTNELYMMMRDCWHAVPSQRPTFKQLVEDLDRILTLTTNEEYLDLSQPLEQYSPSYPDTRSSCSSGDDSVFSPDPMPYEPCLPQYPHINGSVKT
Procedure, shortened: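 SNU-16 cells exposed to compound for 2 h at 37 °C, lysed in 1× SDS sample buffer, resolved by 10% SDS-PAGE and blotted to nitrocellulose; probed for phospho-FGFR, FGFR2, phospho-ERK, ERK and GAPDH, then HRP anti-rabbit or anti-mouse IgG; enhanced chemiluminescence detection.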

[13] = biological target: Tyrosine-protein kinase receptor UFO (Homo sapiens) (UniProt P30530); assay: Inhibition of AXL (unknown origin) at 1000 nM relative to control
KG-1 = assay: Antiproliferative activity against human KG1 cells after 72 hrs by CCK8 assay; details: KG-1, 72 h
[14] = biological target: Fibroblast growth factor receptor 4 (Homo sapiens) (UniProt P22455); assay: Inhibition of FGFR4 (unknown origin) at 1000 nM relative to control; procedure, shortened: as §1
[15] = biological target: Mitogen-activated protein kinase 1 (Homo sapiens) (UniProt P28482); assay: Inhibition of ERK2 (unknown origin) at 10 nM relative to control
Mitogen-activated protein kinase 1 (Homo sapiens), sequence (P28482 whole entry): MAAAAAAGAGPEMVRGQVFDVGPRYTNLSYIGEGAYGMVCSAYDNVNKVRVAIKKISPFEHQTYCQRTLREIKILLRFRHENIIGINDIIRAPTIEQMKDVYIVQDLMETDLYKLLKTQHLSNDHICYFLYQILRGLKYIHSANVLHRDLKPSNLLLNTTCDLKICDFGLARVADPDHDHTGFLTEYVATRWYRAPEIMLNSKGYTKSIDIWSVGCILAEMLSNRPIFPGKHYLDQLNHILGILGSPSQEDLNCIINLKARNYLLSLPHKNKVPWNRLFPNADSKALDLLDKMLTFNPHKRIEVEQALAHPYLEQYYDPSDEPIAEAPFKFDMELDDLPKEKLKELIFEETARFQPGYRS

Cc1ccc(C(=O)Nc2cccc(C(F)(F)F)c2)cc1-c1ccc2c(-c3cnn(C4CC4)c3)n[nH]c2c1
inhibition [1]: 86.9%
inhibition [2]: 31.2%
inhibition [3]: 2.6%
inhibition [4]: 59.5%
inhibition [5]: 5.6%
inhibition [6]: 86.2%
inhibition [7]: 0.9%
inhibition [8]: 16.8%
IC50 (SNU-16): 0.0934 µM
inhibition [9]: 87.6%
inhibition [10]: 0%
AUC(0-inf) [11]: 7680 ng·h/mL
inhibition [12]: Active
inhibition [13]: 99.8%
IC50 (KG-1): 0.108 µM
inhibition [14]: 72.4%
inhibition [15]: 0.3%
